Rev-RRE block = HIV-1 Rev-RRE binding inhibitors, primary screen, biochemical, FRET, protein-RNA interaction; inhibition, % at 8 µM; Rev peptide-RRE RNA binding; 97,000 compounds, 0.79% hits; P05866;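 active = inhibition above the screen-wide mean plus 3 SD, cut at about 35% in these data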;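 also: 0% = median DMSO wells and 100% = median Neomycin B control wells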
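Material: labelled RRE RNA duplex and labelled Rev peptide / Buffer or medium: HEPES pH 7.5 salt buffer with EDTA / Compound dosing: single point, 8 µM final nominal compound concentration / Benchmarks: DMSO low control, neomycin B high control / Timing: 5 min preincubation and 15 min binding, 25 °C / Technique: FRET fluorescence readout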
FAK blocker = FAK kinase inhibitors, primary screen, biochemical | Focal adhesion kinase 1 (Homo sapiens), Q05397 | biochemical FAK kinase activity assay | inhibition, %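 (tested at 7 µM)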 | 97,000 compounds, 0.84% hits | AID 727, 2007; in the data active = inhibition above about 19%;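 also: 0% = DMSO and 100% = reference compound high control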
Pyk2 oligo antag = antagonists of Pyk2 self-association, primary screen, Q293 cells, FERM NanoBiT luminescence, HTS | Protein-tyrosine kinase 2-beta (Homo sapiens), Q14289 | hits give low values | z-score (the deposit names both 25 µM and 10 µM) | 99,000 compounds, 0.83% hits | AID 1347419, 2020;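 active = Z-score of -3 or lower, scaled per plate to the spread of control and sample wells; inactive = z-score above -3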;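 also: negative z-score means lost luminescence so less FERM oligomerization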
Cav3 T inh = Cav3.2 calcium influx blockers – cell-based, Fluo-4 calcium fluorescence, FDSS, MLSMR library, primary screen; Voltage-dependent T-type calcium channel subunit alpha-1H (Homo sapiens), O95180; Cav3.2-expressing cells; hits give low values; B-score at 10 µM; 100,000 compounds, 4% hits; AID 449739, 2010;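 active = single-dose well whose peak fluorescence ratio is a statistical outlier from its plate by either plate-standardised score or position-corrected B-score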
PLK1 inh = human PLK1 kinase inhibitors, primary screen, biochemical, TR-FRET; recombinant PLK1 kinase, TR-FRET peptide phosphorylation; inhibition, % at 10 µM; 97,000 compounds, 0.53% hits; AID 619, 2007;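 active = inhibition of 50% or more in the single-concentration screen; inactive = inhibition below 50%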;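 also: 0% = DMSO max control and 100% = H-89 dihydrochloride min control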
Plk1 PBD FP = Plk1 polo box domain binding inhibitors, primary screen, biochemical, fluorescence polarization | Plk1 PBD phosphopeptide binding | inhibition, %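 (tested at about 20 µM)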 | 97,000 compounds, 0.13% hits | AID 693, 2007; in the data active = inhibition above about 34%, passing the limit was not always enough
Starred values were filed as active, the others as inactive; . = not tested or not shown; [ ] = remark or other dose. Most compounds without a hit are left out; they make up all but 5.8% or so of the library.

SMILES	Rev-RRE block	FAK blocker	Pyk2 oligo antag	Cav3 T inh	PLK1 inh	Plk1 PBD FP
CC(CO)Nc1nc(SCc2ccccc2)nc2sc3c(c12)CCC3 (stereo unspecified)	1	-4	-0.12	-1.6	-8	-27
CC(C)N(Cc1nc(-c2ccccc2)no1)C(=O)CSc1ccccc1	7	0	0.57	-4.2*	-9	4
O=c1[nH]c2cc3c(cc2cc1C(c1nnnn1C1CCCCC1)N1CCSCC1)OCCO3 (stereo unspecified)	51*	1	0.51	.	-28	-16
O=S(=O)(c1ccc(Cl)cc1)N1CCCC1c1nc2ccccc2s1 (stereo unspecified)	4	-8	1.6	-4.5*	-10	-1
Cc1cc(N2CCN(c3ccccc3Cl)CC2)n2cc(-c3ccccc3)nc2n1	-6	-4	-1.6	-4.3*	-3	-44
CCOc1ccc(N2CC(C(=O)Nc3ccccc3OC)CC2=O)cc1 (stereo unspecified)	-2	-6	.	-5.1*	-10	6
Cc1ccc(C(=O)Nc2c3c(nn2C(C)(C)C)CS(=O)(=O)C3)cc1C	2	-9	1.2	-0.55	7	-4
Cc1cc(C)cc(OCC(=O)Nc2cccc(-c3nnc(-c4ccco4)o3)c2)c1	2	1	-3.9*	-2.2	-3	11
O=C(OCCN1C(=O)CCC1=O)c1ccc(S(=O)(=O)N2CCCCC2)cc1	8	2	0.16	.	-6	15
COc1ccc(CNC(=O)C(C#N)c2nc3ccccc3nc2N2CCN(C)CC2)cc1 (stereo unspecified)	1	-8	-0.33	0.73	1	10
Cc1nc(CS(=O)(=O)c2ccccc2)cc(Sc2ccc(Cl)cc2Cl)n1	12	6	-0.4	-5.7*	-3	-17
O=C(Nc1ccc(Nc2ccccc2)cc1)c1ccc(Br)o1	0	0	-0.65	.	-2	16
Cc1nc(SCC(=O)Nc2cc(C)on2)c2c(=O)n(C)c(=O)n(C)c2n1	10	2	.	0.4	-8	-15
Cc1cccc(OCC2=NS(=O)(=O)c3ccccc3N2)c1	4	0	0.6	0.45	-5	10
O=C(/C=C/c1ccccc1)c1ccccc1	.	.	.	-0.74	.	.
CC1(C)CC(n2c(NCCO)nc3c(c2=O)C2(CCCC2)Cc2ccccc2-3)CCO1 (stereo unspecified)	.	.	-0.39	-4.3*	.	.
Cc1cc(C)cc(NC(=O)NCc2nnc(SCc3ccccc3)n2C)c1	11	5	-0.28	-4.3*	-17	13
Cc1ccccc1NC(=O)c1sc2nc3c(c(-c4ccco4)c2c1N)CCCC3	15	0	0.23	-4.2*	-8	8
CC1CCN(C(=O)/C(=C/c2ccccc2Cl)c2ccccc2)CC1	9	6	-3.9*	-9.1*	-7	17
O=C(c1cc(-c2ccc(O)cc2)on1)N1CCc2ccccc2C1	8	2	.	-6.2*	-14	-10
Oc1cccc(-c2nc3c4c(ncn3n2)-c2ccccc2CC42CCCC2)c1	8	-3	-3.1*	0.53	5	8
c1ccc(CCNc2ncnc3scc(C4COc5ccccc5O4)c23)cc1 (stereo unspecified)	6	3	-2.1	-3.6	-6	18
Cc1ccccc1-n1c(SCc2c(C)noc2C)nnc1-c1ccncc1	7	-2	0.09	-0.033	2	0
O=c1cc2[nH]c3ccccc3c(=O)n2nc1-c1ccccc1	19	-1	-3.1*	0.85	-4	13
Cn1nccc1C(=O)OCC(=O)Nc1nc(-c2ccccc2)cs1	.	.	-0.12	-3.8*	.	.
SMILES	Rev-RRE block	FAK blocker	Pyk2 oligo antag	Cav3 T inh	PLK1 inh	Plk1 PBD FP
Cc1cc(C)c(NC(=O)CSc2nc3c(c(=O)n2C)SC(C)C3)c(C)c1 (stereo unspecified)	1	3	.	0.94	-13	0
O=C(Nc1ccc2cn[nH]c2c1)c1ccc(Cl)c(S(=O)(=O)N2CCOCC2)c1	.	.	0.62	.	.	.
COc1cc2nc(CN(C)Cc3nc4ccccc4c(=O)[nH]3)[nH]c(=O)c2cc1OC	12	-1	-0.68	-0.046	-1	-28
CC1CCN(C(=O)CSc2nnc(CN3CCOCC3)n2-c2ccccc2)CC1	9	1	-0.27	0.03	-6	21
Cc1cc(C(=O)CN(Cc2ccc(F)cc2)S(=O)(=O)c2ccc3c(c2)OCCO3)c(C)n1C	0	-3	-0.47	-2.9*	-14	3
CC(C)(C)c1ccc(C(O)CCCN2CCC(C(O)(c3ccccc3)c3ccccc3)CC2)cc1 (stereo unspecified)	.	.	.	-4.8*	.	.
COc1cc2c(cc1OC)C(C(=O)Nc1ccc3c(c1)OCCO3)C(c1cccnc1)N(C)C2=O (stereo unspecified)	-1	-2	-0.33	.	2	19
CCOC(=O)c1sc(NC(=O)/C=C/c2cnn(C)c2C)c(C(=O)OC(C)C)c1C	10	7	-1.2	-0.11	-8	-25
CC(=O)Nc1cc2c(cc1C(=O)c1ccc(C)cc1)OCCO2	7	0	-0.13	-5.2*	-5	-7
COc1ccc(NC(=S)NC(NC(=O)c2cccc(Cl)c2)C(Cl)(Cl)Cl)c([N+](=O)[O-])c1 (stereo unspecified)	10	3	-1.1	-4.9*	-5	-3
CCSc1nnc(-c2sc3nnc(-c4ccccc4)c(-c4ccccc4)c3c2N)o1	117*[fluorescence artefact?]	-3	0.34	-5.6*	-78	-100
COc1ccc(S(=O)(=O)N2CCN(CC(=O)Nc3ccc(F)c(F)c3)CC2)cc1	14	5	1.6	-4.9*	-11	15
COCc1[nH]nc2c1C(c1ccc(OC)cc1)C(C#N)=C(N)O2 (stereo unspecified)	7	1	0.34	0.56	-5	-9
CCN(C1CCCCC1)S(=O)(=O)c1ccc(OC)c(C)c1	10	1	-1.2	-6.3*	-2	-26
CCOC(=O)c1ccc(NC(=O)C(C)N2C(=O)c3ccccc3C2=O)cc1 (stereo unspecified)	3	2	-0.16	-0.26	1	0
Cc1cc(C)c2cc3c(N)c(C(=O)N4CCc5ccccc5C4)sc3nc2c1	72*	2	0.46	0.25	-9	-7
CCC(CC)=N/N=C/c1c(O)n(CC)c2cc(C3=NNC(=O)CC3)ccc12	18	0	0.03	0.41	12	-12
CC1CCCN(C(=O)COC(=O)c2ccc[nH]c2=O)C1 (stereo unspecified)	9	1	-0.17	0.33	1	2
CCOC(=O)n1c(=O)oc2cc(S(=O)(=O)N3CCOCC3)ccc21	5	3	0.87	0.58	-15	-9
COc1ccc(-c2nnc(NC(=O)c3ccc(F)cc3)o2)cc1	-1	2	.	.	-14	11
O=S1(=O)CCC(N=Cc2cc(Br)ccc2O)C1 (stereo unspecified)	12	0	-0.17	-12*	2	7
